≈ marks a conversion by molar mass, not a printed value.
Assays:
[1] = test system: HEp-2; experiment: Cytotoxicity against human Hep2 cells by MTT assay; format: functional, cell-based
[2] = Cytotoxicity against human Doay cells by MTT assay; format: functional, cell-based
[3] = test system: WiDr; experiment: Cytotoxicity against human WiDr cells by MTT assay; format: functional, cell-based
[4] = test system: HeLa; experiment: Cytotoxicity against human HeLa cells by MTT assay; format: functional, cell-based
[5] = Antiinflammatory activity against FMLP/CB stimulated human neutrophils assessed as inhibition of elastase release relative to control; format: functional, cell-based; conditions: Neutrophil
Outline: (§1)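 Neutrophils were supplemented with 100 µM MeO-Suc-Ala-Ala-Pro-Val-p-nitroanilide at 6 × 10^5/mL, equilibrated 2 min at 37 °C, then given compound for 5 min. They were activated with FMLP (100 nM)/CB (0.5 µg/mL), and A405 was followed continuously. The initial rate is expressed relative to the FMLP/CB-activated DMSO control. Mean ± SEM, n = 3.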

[6] = Antiinflammatory activity against FMLP/CB stimulated human neutrophils assessed as inhibition of superoxide anion generation relative to control; format: functional, cell-based; conditions: Neutrophil
Outline: (§2)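 Human neutrophils were isolated by dextran sedimentation and Ficoll centrifugation. Cells were given 0.5 mg/mL ferricytochrome c and 1 mM Ca2+, equilibrated 2 min at 37 °C, then treated with compound for 5 min. CB (1 µg/mL) was added 3 min before 100 nM FMLP for 10 min. Superoxide was measured as SOD-inhibitable ferricytochrome c reduction. Mean ± SEM, n = 3.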

[7] = Antiinflammatory activity against FMLP/CB stimulated human neutrophils assessed as inhibition of elastase release at 10 ug/mL relative to control; format: functional; conditions: Neutrophil; outline: as §1
[8] = Antiinflammatory activity against FMLP/CB stimulated human neutrophils assessed as inhibition of superoxide anion generation at 10 ug/mL relative to control; format: functional; conditions: Neutrophil; outline: as §2

Row | IC50 [5] [µg/mL] | IC50 [6] [µg/mL] | Structure (SMILES) | IC50 [1] [µg/mL] | IC50 [2] [µg/mL] | IC50 [3] [µg/mL] | IC50 [4] [µg/mL] | inhibition at 10 µg/mL [7] [%] | inhibition at 10 µg/mL [8] [%]
1 | 27.4 (≈ 49.8 µM) | 17.5 (≈ 31.8 µM) | C=C1C[C@H](OC(C)=O)[C@H](OC(C)=O)[C@]2(C)[C@@H](OC(C)=O)CC/C(C)=C\[C@@H]3OC(=O)[C@H](C)[C@@]3(O)[C@@H](OC(C)=O)[C@@H]12 (relative stereo) [FRAJUNOLIDE E] | > 20 | > 20 | > 20 | > 20 |  | 
2 |  |  | C=C1C[C@H](OC(C)=O)[C@H](OC(C)=O)[C@]2(C)[C@@H](OC(C)=O)C[C@@]3(O)O[C@]4([C@@H](C)C(=O)O[C@H]4[C@@H](Cl)C3=C)[C@@H](OC(C)=O)[C@@H]12 (relative stereo) [FRAJUNOLIDE F] | > 20 | > 20 | > 20 | > 20 | 10.4 | 7.4
3 |  |  | C=C1/C=C\[C@H](OC(=O)COC(=O)CC(C)C)[C@@]2(C)[C@@H](OC(C)=O)CC[C@]3(CO3)[C@@H]2[C@H](OC(C)=O)[C@]2(O)[C@@H](C)C(=O)O[C@H]2[C@H]1Cl (relative stereo) [FRAJUNOLIDE G] | > 20 | > 20 | > 20 | > 20 | 8.3 | -7.5
4 |  |  | C=C1C[C@H](OC(C)=O)[C@H](OC(C)=O)[C@]2(C)[C@@H](OC(C)=O)/C=C/C(=C)[C@H](Cl)[C@@H]3OC(=O)[C@H](C)[C@@]3(O)[C@@H](OC(C)=O)[C@@H]12 (relative stereo) [FRAJUNOLIDE H] | > 20 | > 20 | > 20 | > 20 | 0.1 | -1.9
5 |  |  | C=C1/C=C/[C@H](OC(C)=O)[C@@]2(C)[C@@H](OC(C)=O)[C@@H](OC(C)=O)C[C@]3(CO3)[C@@H]2[C@H](OC(C)=O)[C@]2(O)[C@@H](C)C(=O)O[C@H]2[C@H]1Cl (relative stereo) [FRAJUNOLIDE I] | > 20 | > 20 | > 20 | > 20 | 18.2 | -10.3
6 |  |  | C=C1[C@@H]2[C@H](OC(C)=O)[C@@]3(O)[C@H](/C=C(/C)CC[C@H](OC(C)=O)[C@@]2(C)[C@@H](OC(C)=O)C[C@H]1OC(=O)CC)OC(=O)[C@@H]3C (relative stereo) [FRAJUNOLIDE J] | > 20 | > 20 | > 20 | > 20 | 19.9 | 20.1
7 |  |  | C=C1CC[C@H](OC(C)=O)[C@]2(C)[C@@H](OC(=O)COC(=O)CC(C)C)/C=C\C(=C)[C@H](Cl)[C@@H]3OC(=O)[C@H](C)[C@@]3(O)[C@@H](OC(C)=O)[C@@H]12 (relative stereo) [FRAJUNOLIDE K] | > 20 | > 20 | > 20 | > 20 | 8 | 2.4
8 |  |  | CC[C@@]1(O)C(=O)OCc2c1cc1n(c2=O)Cc2cc3ccccc3nc2-1 [CAMPTOTHECIN] | 0.02 (≈ 0.0574 µM) | 0.08 (≈ 0.23 µM) | 0.07 (≈ 0.201 µM) | 0.19 (≈ 0.545 µM) |  | 
9 |  |  | O=c1c(-c2ccc(O)cc2)coc2cc(O)cc(O)c12 [GENISTEIN] |  |  |  |  | 51.6 | 65
